Experimental data from ChEMBL document CHEMBL1151228, “Three cyclooctapeptides and one glycoside from Microtoena prainiana” (J Nat Prod, 2004).
Active and inactive are the calls of the source. No cut-off for these calls is given here. Where a SMILES comes first, the peptide text is derived from it.

Experiments:
[1] = Cytotoxicity against human Bre04 cells by SRB assay; format: functional, cell-based
Method in brief: (§1)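 Sulforhodamine B (SRB) cytotoxicity assay on human tumour lines: breast cancer Bre04, lung cancer Lu04 and neuroma N04.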

[2] = Cytotoxicity against human Lu04 cells by SRB assay; format: functional, cell-based; method in brief: as §1
[3] = Cytotoxicity against human N04 cells by SRB assay; format: functional, cell-based; method in brief: as §1
Human alphaherpesvirus 2 = test: Antiviral activity against HSV2 333 infected in african green monkey Vero cells assessed as virus-induced cytopathic effect at 250 ug/ml; format: functional, organism-based
Method in brief: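 Vero cells infected with HSV-2 (strain 333); inhibition of viral replication read as cytopathic effect (CPE); compounds tested at 250 µg/mL; acyclovir as positive drug control.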

[4] = biological target: Angiotensin-converting enzyme (Homo sapiens) (UniProt P12821); test: Inhibition of ACE at 0.1 mg/ml
Method in brief: (§2)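 ACE extract (10 µg total protein) preincubated with sample for 30 min at 37 °C. HHL substrate then added for 15 min at 37 °C. NaOH and O-phthaldialdehyde added, stopped after 10 min with HCl. His-Leu fluorescence read at ex 405/em 535 nm. % inhibition = 100×(N−S)/(N−B) against negative and blank controls. Captopril positive control; at least three determinations.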

[5] = biological target: Angiotensin-converting enzyme (Homo sapiens) (UniProt P12821); test: Inhibition of ACE at 1 mg/ml; method in brief: as §2

Chain of Angiotensin-converting enzyme (Homo sapiens) (P12821 whole entry): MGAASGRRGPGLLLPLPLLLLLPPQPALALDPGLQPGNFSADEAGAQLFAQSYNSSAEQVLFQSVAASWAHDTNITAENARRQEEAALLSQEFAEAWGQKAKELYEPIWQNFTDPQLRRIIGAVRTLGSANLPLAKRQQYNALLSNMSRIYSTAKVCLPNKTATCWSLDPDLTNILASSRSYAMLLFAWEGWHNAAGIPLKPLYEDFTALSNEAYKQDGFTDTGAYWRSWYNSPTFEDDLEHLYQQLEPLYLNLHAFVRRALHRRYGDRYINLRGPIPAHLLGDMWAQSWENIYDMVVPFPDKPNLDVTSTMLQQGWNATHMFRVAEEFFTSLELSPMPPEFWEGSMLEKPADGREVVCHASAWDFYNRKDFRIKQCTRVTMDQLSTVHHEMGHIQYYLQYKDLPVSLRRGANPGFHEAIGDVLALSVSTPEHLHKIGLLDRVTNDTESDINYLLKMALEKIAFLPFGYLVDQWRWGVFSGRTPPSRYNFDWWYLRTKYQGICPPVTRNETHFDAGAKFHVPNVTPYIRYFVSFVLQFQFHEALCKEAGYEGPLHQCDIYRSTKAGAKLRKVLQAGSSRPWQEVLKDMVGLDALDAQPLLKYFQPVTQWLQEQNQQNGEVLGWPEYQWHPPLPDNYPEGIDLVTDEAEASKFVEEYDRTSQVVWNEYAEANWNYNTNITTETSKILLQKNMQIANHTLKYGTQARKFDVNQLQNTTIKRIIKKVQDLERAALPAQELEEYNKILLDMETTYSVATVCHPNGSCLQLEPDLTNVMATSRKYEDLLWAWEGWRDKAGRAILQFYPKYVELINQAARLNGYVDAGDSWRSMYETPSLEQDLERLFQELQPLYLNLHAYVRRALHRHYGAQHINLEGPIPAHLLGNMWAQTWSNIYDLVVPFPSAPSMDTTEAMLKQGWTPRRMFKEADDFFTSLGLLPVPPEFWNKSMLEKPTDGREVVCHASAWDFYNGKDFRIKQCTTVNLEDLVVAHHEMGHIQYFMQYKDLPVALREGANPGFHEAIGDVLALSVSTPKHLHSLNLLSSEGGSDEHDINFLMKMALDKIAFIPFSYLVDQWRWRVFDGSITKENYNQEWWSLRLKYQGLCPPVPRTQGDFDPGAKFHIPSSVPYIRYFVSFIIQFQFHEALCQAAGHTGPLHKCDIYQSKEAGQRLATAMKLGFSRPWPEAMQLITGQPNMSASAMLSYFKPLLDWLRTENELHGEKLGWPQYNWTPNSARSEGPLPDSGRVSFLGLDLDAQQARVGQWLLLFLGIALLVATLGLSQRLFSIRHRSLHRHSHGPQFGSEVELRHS

| inhibition [4] | inhibition [5] | SMILES | IC50 [1] | IC50 [2] | IC50 [3] | Activity (Human alphaherpesvirus 2) |
| --- | --- | --- | --- | --- | --- | --- |
|  |  | CC[C@H](C)[C@@H]1NC(=O)[C@@H]2CCCN2C(=O)[C@H](CC(C)C)NC(=O)[C@@H]2CCCN2C(=O)[C@H](Cc2ccccc2)NC(=O)[C@H](CC(N)=O)NC(=O)[C@H](Cc2ccc(O)cc2)NC(=O)[C@@H]2CCCN2C1=O [MICROTOENIN C] (cyclo(FPLPIPYN)) | > 100 µg/mL | > 100 µg/mL | > 100 µg/mL |  |
|  |  | CC(C)C[C@@H]1NC(=O)[C@H](C(C)C)NC(=O)[C@@H]2CCCN2C(=O)[C@H](Cc2ccccc2)NC(=O)[C@H](C)NC(=O)[C@H](C(C)C)NC(=O)[C@@H]2CCCN2C(=O)[C@H](Cc2ccc(O)cc2)NC1=O (cyclo(AFPVLYPV)) |  |  |  | inactive |
|  |  | CC(C)[C@@H]1NC(=O)[C@H](Cc2ccccc2)NC(=O)[C@H](Cc2ccccc2)NC(=O)[C@H](C)NC(=O)[C@H](C)NC(=O)CNC(=O)[C@H](Cc2ccccc2)NC(=O)[C@@H]2CCCN2C1=O [MICROTOENIN B] (cyclo(AAFFVPFG)) | > 100 µg/mL | > 100 µg/mL | > 100 µg/mL |  |
| 75.5% | 99.7% | C[C@@H]1O[C@@H](O[C@@H]2[C@H]3O[C@@H](c4ccc(O)c(O)c4)CO[C@@H]3O[C@H](CO)[C@H]2OC(=O)/C=C/c2ccc(O)c(O)c2)[C@H](O)[C@H](O)[C@H]1O |  |  |  | inactive |
|  |  | CC(C)[C@@H]1NC(=O)[C@@H]2CCCN2C(=O)[C@H](Cc2ccccc2)NC(=O)CNC(=O)[C@H](C)NC(=O)[C@H](C)NC(=O)[C@H](Cc2ccccc2)NC(=O)[C@H](Cc2ccccc2)NC1=O (cyclo(AAGFPVFF)) |  |  |  | inactive |
|  |  | CC(C)C[C@@H]1NC(=O)[C@H](Cc2ccc(O)cc2)NC(=O)[C@@H]2CCCN2C(=O)[C@H](C(C)C)NC(=O)[C@H](C)NC(=O)[C@H](Cc2ccccc2)NC(=O)[C@@H]2CCCN2C(=O)[C@H](C(C)C)NC1=O [MICROTOENIN A] (cyclo(AVPYLVPF)) | > 100 µg/mL | > 100 µg/mL | > 100 µg/mL |  |
| 67.5% | 99.8% | COc1cc(/C=C/C(=O)O[C@H]2[C@H](O[C@@H]3O[C@@H](C)[C@H](O)[C@@H](O)[C@H]3O)[C@H]3O[C@@H](c4ccc(O)c(O)c4)CO[C@@H]3O[C@@H]2CO)ccc1O |  |  |  | inactive |
| 71.4% | 99.3% | C[C@@H]1O[C@@H](O[C@H]2[C@H](O)[C@@H](COC(=O)/C=C/c3ccc(O)c(O)c3)O[C@H]3OC[C@H](c4ccc(O)c(O)c4)O[C@@H]32)[C@H](O)[C@H](O)[C@H]1O |  |  |  | inactive |
|  |  | CC[C@@H](C)[C@@H]1NC(=O)[C@@H]2CCCN2C(=O)[C@H](Cc2ccc(O)cc2)NC(=O)[C@H](CC(N)=O)NC(=O)[C@H](Cc2ccccc2)NC(=O)[C@@H]2CCCN2C(=O)[C@H](CC(C)C)NC(=O)[C@@H]2CCCN2C1=O |  |  |  | inactive |
